Experimental data as given in PMC3902791 (Molecular imaging and biology : MIB : the official …, 2012).

Assay: Stability of radiochemical purity of the product
Assay type: physicochemical
Conditions: after completion of the synthesis
In short: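 Final product was in 0.9% saline adjusted to pH 6–8 and sterile-filtered. Radiochemical purity was followed after end of synthesis by HPLC: Supelcogel C-610H column (30 cm × 7.8 mm), 20 mM aqueous phosphoric acid, 0.5 mL/min, UV and radioactivity detection.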

O=C(O)C[18F] [^18F-FACE, ^18F-fluoroacetate]
time the product maintained its radiochemical purity: more than 8 h
